Consider ten molecules from ChEMBL document CHEMBL1833883, “Synthesis and antiangiogenic activity of new silybin galloyl esters” (J Med Chem, 2011).

In data set [1] the test system is HUVEC. Briefly: Antiproliferative activity against HUVEC assessed as inhibition of cell growth after 3 days by MTT assay. It counts as functional, cell-based. As to conditions: Homo sapiens, 72 h. In outline:
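4 × 10³ HUVECs incubated with serial dilutions of compound for 3 days. MTT (5 mg/mL, 10 μL) added and incubated 3 h at 37 °C; formazan dissolved in 1% NH₃ in DMSO and read at 540 nm. IC50 reported as mean ± SD of three independent experiments, each run in triplicate.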
(Formazan colour is commonly taken as a measure of viable cells.)

The test system of data set [2] is HUVEC. Briefly: Cytotoxicity against HUVEC by LDH release assay. It counts as cell-based. As to conditions: human. A digest of the protocol:
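Confluent HUVECs on gelatin-coated wells exposed overnight (16–20 h) to serial dilutions of compound in fresh EGM. Culture medium then sampled to measure LDH leakage.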

Data set [3] deals with HUVEC. Briefly: Cytotoxicity against HUVEC assessed as cell viability after 16 hrs by MTT assay. The data set is classed as cell-based. As to conditions: Homo sapiens. In outline:
(§1)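 Confluent HUVECs on gelatin-coated wells treated with serial dilutions of compound in fresh EGM for 16 h (overnight, 16–20 h). MTT added in medium at 1 mg/mL, 3 h at 37 °C; formazan dissolved in 1% NH₃/DMSO and absorbance read at 540 nm. IC50 reported as mean ± SD of three independent experiments, each run in triplicate.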

The test system of data set [4] is HUVEC. Description: Antiangiogenic activity in HUVEC assessed as inhibition of tube formation up to 75 uM after 6 hrs by Matrigel assay. The data set is classed as functional, cell-based. As to conditions: Homo sapiens. A digest of the protocol: (§2)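 Roughly 1 × 10⁴ HUVECs plated in EGM on polymerized Matrigel (9 mg/mL), with or without compound; 2-methoxyestradiol 10 μM as positive control. Three images per well taken at 40× magnification. Tube formation scored in a field of about 100 cells as (sprouting×1 + connected×2 + polygons×3)/total cells, and expressed as % of untreated control; p < 0.05 versus control.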

For data set [5], the system named is HUVEC. Briefly: Antiangiogenic activity in HUVEC assessed as inhibition of tube formation after 24 hrs by Matrigel assay. It counts as functional. As to conditions: Homo sapiens. A digest of the protocol: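 Matrigel (9 mg/mL) polymerized at 37 °C for at least 30 min. About 1 × 10⁴ HUVECs seeded in EGM with or without compound; 2-methoxyestradiol 10 μM as positive control. After 24 h, the minimal inhibitory concentration was taken as the lowest concentration at which no tubular structures formed.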

Data set [6] has as its system HUVEC. Description: Antiangiogenic activity in HUVEC assessed as inhibition of cell migration after 16 to 20 hrs by wound healing migration assay. It counts as functional. As to conditions: Homo sapiens. In outline: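 HUVECs (passages 2–6, isolated from umbilical cord by collagenase digestion, grown in EGM) as confluent monolayers; one 1-mm cell-free line scratched per well, cells washed twice with PBS, then given fresh EGM with or without compound. Wound photographed at time zero and after overnight (16–20 h) incubation at 37 °C. Minimal inhibitory concentration taken from reoccupation of the wound space.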

A short description of data set [7]: Cytotoxicity against HUVEC assessed as cell viability at 100 uM after 16 hrs by MTT assay. The data set is classed as cell-based. As to conditions: human, HUVEC cells; read-out: Activity. A digest of the protocol: as §1
For data set [8], the system named is HUVEC. Description: Antiangiogenic activity in HUVEC assessed as inhibition of tube formation after 6 hrs by Matrigel assay relative to control. It counts as functional, cell-based. As to conditions: Homo sapiens. In outline: as §2
Data set [9] deals with HUVEC. Description: Antiangiogenic activity in HUVEC assessed as inhibition of tube formation at 50 uM after 6 hrs by Matrigel assay. The data set is classed as functional, cell-based. As to conditions: Homo sapiens.
Data set [10] is described as follows: Cytotoxicity against HUVEC assessed as cell viability at concentration higher than IC50 after 16 hrs by MTT assay. As to conditions: human, HUVEC cells; read-out: Activity. It counts as cell-based. In outline: as §1
In data set [11] the test system is HUVEC. Briefly: Antiangiogenic activity in HUVEC assessed as inhibition of tube formation at 10 uM after 6 hrs by Matrigel assay relative to control. The data set is classed as functional. As to conditions: Homo sapiens. A digest of the protocol:
as §2

In data set [12] the test system is HUVEC. Description: Antiangiogenic activity in HUVEC assessed as inhibition of tube formation at 75 uM after 6 hrs by Matrigel assay. As to conditions: Homo sapiens. The data set is classed as functional, cell-based.
Data set [13] concerns HUVEC. Description: Antiangiogenic activity in HUVEC assessed as inhibition of tube formation at 10 uM after 6 hrs by Matrigel assay. It counts as functional, cell-based. As to conditions: Homo sapiens. A digest of the protocol:
as §2

Data set [14] relates to HUVEC. Briefly: Antiangiogenic activity in HUVEC assessed as inhibition of tube formation at 30 uM after 6 hrs by Matrigel assay relative to control. The data set is classed as functional. As to conditions: Homo sapiens. In outline: as §2
The test system of data set [15] is HUVEC. Description: Antiangiogenic activity in HUVEC assessed as inhibition of tube formation at 20 uM after 6 hrs by Matrigel assay relative to control. The data set is classed as functional. As to conditions: Homo sapiens. A digest of the protocol: as §2

Structures are written as SMILES. Converted amounts (≈) assume the structure as drawn. The source made the active and inactive calls. No cut-off for these calls is given here.

The IC50 is the midpoint of a concentration-inhibition curve. Turning to `COc1cc([C@H]2Oc3cc([C@H]4Oc5cc(O)cc(O)c5C(=O)[C@@H]4O)ccc3O[C@@H]2CO)ccc1O` [SILYBIN A], the half-inhibitory concentration (IC50) is 8.83 µM in the data set on HUVEC [1] and 62.3 µM with HUVEC [3]. Besides, the Activity entry with HUVEC [2] was “Non-toxic”.
The inhibition is the percentage by which the read-out fell short of the control. Usually MIC stands for the lowest concentration found to suppress growth. On to `COc1cc(C2Oc3cc([C@H]4Oc5cc(O)cc(O)c5C(=O)[C@@H]4OC(=O)c4cc(O)c(O)c(O)c4)ccc3OC2CO)ccc1O` (some centres undefined), for which the inhibition entry in the data set with HUVEC [4] was “inactive”. In addition, the MIC is 75 µM (≈ 47.6 µg/mL) with HUVEC [5] and 50 µM (≈ 31.7 µg/mL) with HUVEC [6]. Moreover, the half-inhibitory concentration (IC50) came out at 12.3 µM in the data set on HUVEC [1] and 65 µM in the data set with HUVEC [3]. Further, the Activity result with HUVEC [2] was “Non-toxic”.
As to `COc1cc(C2Oc3cc([C@H]4Oc5cc(OC(=O)c6cc(O)c(O)c(O)c6)cc(O)c5C(=O)[C@@H]4O)ccc3OC2CO)ccc1O` (some centres undefined), the viability at 16 h, 100 µM in [7] was 40%. Also, the results for the minimal inhibitory concentration (MIC) in the data set on HUVEC [5] and with HUVEC [6] were 25 µM (≈ 15.9 µg/mL) and 10 µM (≈ 6.35 µg/mL), respectively. Further, in the data set with HUVEC [8], the inhibition result was “Dose-dependent effect”. Also, the IC50 in the data set on HUVEC [1] stood at 4.75 µM; in the data set on HUVEC [3] it was 9.21 µM. Moreover, in the data set with HUVEC [9], the inhibition result was “Active”. The viability at 16 h in [10] is 50%. Besides, the Activity entry in the data set with HUVEC [2] is “Non-toxic”. Further, the inhibition at 10 µM in the data set with HUVEC [11] is 79.9%.
Regarding `COc1cc([C@@H]2Oc3cc([C@H]4Oc5cc(O)cc(O)c5C(=O)[C@@H]4O)ccc3O[C@H]2CO)ccc1O` [SILYBIN B], the half-inhibitory concentration (IC50) came to 6.49 µM in the data set with HUVEC [1] and 60.5 µM with HUVEC [3]. The Activity entry in the data set with HUVEC [2] is reported as “Non-toxic”.
With `COc1cc(C2Oc3cc([C@H]4Oc5cc(O)cc(O)c5C(=O)[C@@H]4O)ccc3OC2CO)ccc1O` (mixture of isomers) [SILIBININ], the inhibition result with HUVEC [12] is “Active”. Further, the minimum inhibitory concentration (MIC) with HUVEC [5] worked out at 75 µM; in the data set with HUVEC [6], 50 µM. Further, the concentration for half-maximal inhibition (IC50) with HUVEC [1] is 9.99 µM; in the data set on HUVEC [3] it was 72.6 µM. Moreover, in the data set on HUVEC [2], the Activity entry is on record as “Non-toxic”.
As to `COc1cc(C2Oc3cc([C@H]4Oc5cc(O)cc(O)c5C(=O)[C@@H]4O)ccc3OC2COC(=O)c2cc(O)c(O)c(O)c2)ccc1O` (some centres undefined), the minimum inhibitory concentration (MIC) was 75 µM (≈ 47.6 µg/mL) in the data set with HUVEC [5] and 20 µM (≈ 12.7 µg/mL) in the data set with HUVEC [6]. The IC50 in the data set on HUVEC [1] was 11.6 µM; in the data set on HUVEC [3], 55 µM. For the same molecule, the Activity entry with HUVEC [2] is recorded as “Non-toxic”.
`COc1cc([C@@H]2Oc3cc([C@H]4Oc5cc(OC(=O)c6cc(O)c(O)c(O)c6)cc(O)c5C(=O)[C@@H]4O)ccc3O[C@H]2CO)ccc1O`: the viability at 16 h, 100 µM in [7] came to 40%. In the data set with HUVEC [8], the inhibition entry was “Dose-dependent effect”. For the same molecule, the 50% inhibitory concentration (IC50) in the data set with HUVEC [1] was 4.29 µM; in the data set with HUVEC [3], 7.85 µM. In addition, the inhibition entry in the data set on HUVEC [9] was “Active”. The viability at 16 h in [10] was determined as 50%. Also, the Activity entry in the data set on HUVEC [2] is “Non-toxic”. Also, the inhibition at 10 µM in the data set on HUVEC [11] was 79.9%. Further, the minimum inhibitory concentration (MIC) with HUVEC [6] is 10 µM (≈ 6.35 µg/mL).
`COc1cc2c(cc1O)CC[C@@H]1[C@@H]2CC[C@]2(C)[C@@H](O)CC[C@@H]12`: the inhibition entry in the data set on HUVEC [13] is “Active”.
With `COc1cc(C2Oc3cc([C@H]4Oc5cc(O)cc(O)c5C(=O)[C@@H]4O)ccc3OC2CO)ccc1OC(=O)c1cc(O)c(O)c(O)c1` (some centres undefined), the minimum inhibitory concentration (MIC) turned out to be 60 µM (≈ 38.1 µg/mL) in the data set on HUVEC [5] and 20 µM (≈ 12.7 µg/mL) in the data set with HUVEC [6]. Moreover, the IC50 in the data set with HUVEC [1] came to 10.3 µM; in the data set on HUVEC [3], 35.4 µM. For the same molecule, in the data set with HUVEC [2], the Activity result is given as “Non-toxic”. Also, in the data set with HUVEC [14], the inhibition at 30 µM stood at 49.5%. The inhibition at 20 µM with HUVEC [15] is 94.5%.
For the molecule `COc1cc([C@H]2Oc3cc([C@H]4Oc5cc(OC(=O)c6cc(O)c(O)c(O)c6)cc(O)c5C(=O)[C@@H]4O)ccc3O[C@@H]2CO)ccc1O`, the viability at 16 h, 100 µM in data set [7] is 40%. Moreover, in the data set with HUVEC [8], the inhibition entry is “Dose-dependent effect”. Further, the IC50 in the data set on HUVEC [1] came out at 6.06 µM; with HUVEC [3], 17.1 µM. Besides, the inhibition entry in the data set on HUVEC [9] is “Active”. The viability at 16 h in data set [10] amounted to 50%. Besides, the Activity entry in the data set on HUVEC [2] is reported as “Non-toxic”. Further, in the data set with HUVEC [11], the inhibition at 10 µM was 79.9%. Moreover, in the data set with HUVEC [6], the MIC was 10 µM (≈ 6.35 µg/mL).
